Assay [1] can be described thus: Inhibition of Aeromonas hydrophila class B2 metallo beta-lactamse CphA assessed as reduction in meropenem hydrolysis after 10 mins by UV absorbance method.
Assay [2] can be described thus: Inhibition of bacterial class B1 metallo beta-lactamase NDM-1 assessed as reduction in breakdown of cephalosporin FC-5 after 10 mins by fluorescence method. Also on record: species or system Bacteria. A digest of the protocol: (§1)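 Enzyme levels: L1 50 pM, IMP-1 20 pM, NDM-1 20 pM, VIM-1 100 pM, VIM-2 500 pM. Inhibitor pre-incubated with enzyme 10 min. Four-parameter fit for IC50.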

Assay [3] can be described thus: Inhibition of bacterial class D serine beta-lactamase OXA-10 assessed as reduction in breakdown of cephalosporin FC-5 in presence of aqueous sodium bicarbonate after 10 mins by fluorescence method. Also on record: species or system Bacteria. The method, boiled down:
(§2)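 SBL buffer (phosphate pH 7.4, 0.01% v/v Triton X-100) supplemented with 100 mM NaHCO3, room temperature, FC5 5 μM. Enzyme levels: OXA-10 250 pM, OXA-48 12.5 nM. Inhibitor pre-incubated with enzyme 10 min. Initial rates by fluorescence at 380/460 nm. IC50 from a four-parameter fit.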

Assay [4] can be described thus: Inhibition of bacterial class B1 metallo beta-lactamase VIM-1 assessed as reduction in breakdown of cephalosporin FC-5 after 10 mins by fluorescence method. Further details: species or system Bacteria. A digest of the protocol: as §1
Assay [5] can be described thus: Inhibition of bacterial class D serine beta-lactamase OXA-48 assessed as reduction in breakdown of cephalosporin FC-5 in presence of aqueous sodium bicarbonate after 10 mins by fluorescence method. Also on record: species or system Bacteria. A digest of the protocol: as §2
Assay [6] is described as follows: Inhibition of Pseudomonas aeruginosa class C serine beta-lactamase AmpC assessed as reduction in breakdown of cephalosporin FC-5 after 10 mins by fluorescence method. A digest of the protocol:
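AmpC at 500 pM was pre-incubated with inhibitor for 10 min at room temperature in phosphate buffer, pH 7.4, with 0.01% (v/v) Triton X-100, then given 5 μM FC5. Initial hydrolysis rates were read by fluorescence (ex 380 nm, em 460 nm), and IC50 was taken from a four-parameter log(inhibitor) vs response fit.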

The nature of assay [7]: Inhibition of bacterial class B1 metallo beta-lactamse VIM-2 assessed as reduction in breakdown of cephalosporin FC-5 after 10 mins by fluorescence method. Also on record: species or system Bacteria. The method, boiled down:
(§3)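 Enzyme levels: L1 50 pM, IMP-1 20 pM, NDM-1 20 pM, VIM-1 100 pM, VIM-2 500 pM. Inhibitor pre-incubated with enzyme 10 min. Initial rates by fluorescence (ex 380/em 460 nm). Four-parameter fit for IC50.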

Assay [8] can be described thus: Inhibition of bacterial class B1 metallo beta-lactamase IMP-1 assessed as reduction in breakdown of cephalosporin FC-5 after 10 mins by fluorescence method. Further details: species or system Bacteria. A digest of the protocol: as §3
The nature of assay [9]: Inhibition of Stenotrophomonas maltophilia class B3 metallo beta-lactamse L1 assessed as reduction in breakdown of cephalosporin FC-5 after 10 mins by fluorescence method. A digest of the protocol:
as §3

The nature of assay [10]: Inhibition of bacterial class D serine beta-lactamase OXA-10 assessed as reduction in breakdown of cephalosporin FC-5 after 10 mins by fluorescence method. Also on record: species or system Bacteria. The method, boiled down: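 Run in SBL buffer (phosphate pH 7.4, 0.01% v/v Triton X-100) at room temperature with 5 μM FC5. Enzyme levels: OXA-10 250 pM, OXA-48 12.5 nM. Enzyme pre-incubated with inhibitor 10 min. Initial rates by fluorescence (ex 380/em 460 nm). IC50 from a four-parameter log(inhibitor) fit.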

The test system of the next assay is Bacteria. Description: Reversible inhibition of bacterial class B1 metallo beta-lactamase NDM-1 assessed as reduction in breakdown of cephalosporin FC-5 after 15 to 180 mins by fluorescence method.
The test system of assay [11] is Escherichia coli. Description: Inhibition of metallo beta-lactamase NDM-1 in Escherichia coli S117 assessed as potentiation of cefepime-induced antibacterial activity by measuring cefepime MIC at 10 ug/ml by agar dilution method (Rvb > 64 ug/ml). A digest of the protocol: (§4)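 Agar dilution MIC of meropenem or cefepime combined with the inhibitor, against NDM-1-producing clinical isolates of E. coli and K. pneumoniae. Interpreted per EUCAST/CLSI guidelines. Reference strain MICs within ±1 log2 dilution of reference values.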
(In general: In agar dilution the substance is mixed into plates at graded concentrations.)

Assay [12] in a line: Inhibition of bacterial class D serine beta-lactamase OXA-48 assessed as reduction in breakdown of cephalosporin FC-5 after 10 mins by fluorescence method. Further details: species or system Bacteria. The method, boiled down:
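Run in SBL buffer (phosphate pH 7.4, 0.01% v/v Triton X-100) at room temperature with 5 μM FC5. Enzyme pre-incubated with inhibitor 10 min. IC50 from a four-parameter log(inhibitor) fit.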

Assay [13] has as its target Metallo-beta-lactamase type 2 (Klebsiella pneumoniae) (UniProt C7C422). Kind of assay: Inhibition of metallo beta-lactamase NDM-1 in Klebsiella pneumoniae IR43 assessed as potentiation of cefepime-induced antibacterial activity by measuring cefepime MIC at 10 ug/ml by agar dilution method (Rvb > 64 ug/ml). The method, boiled down: as §4
For assay [14] the target is unchanged. Description: Inhibition of metallo beta-lactamase NDM-1 in Klebsiella pneumoniae B68-1 assessed as potentiation of cefepime-induced antibacterial activity by measuring cefepime MIC at 10 ug/ml by agar dilution method (Rvb > 64 ug/ml). The method, boiled down: as §4
In assay [15] the test system is Escherichia coli. Description: Inhibition of metallo beta-lactamase NDM-1 in Escherichia coli 91N assessed as potentiation of cefepime-induced antibacterial activity by measuring cefepime MIC at 10 ug/ml by agar dilution method (Rvb > 64 ug/ml). The method, boiled down:
as §4

Assay [16] deals with Escherichia coli. Kind of assay: Inhibition of metallo beta-lactamase NDM-1 in Escherichia coli IR57 assessed as potentiation of meropenem-induced antibacterial activity by measuring meropenem MIC at 10 ug/ml by agar dilution method (Rvb > 64 ug/ml). The method, boiled down: as §4
Assay [17] concerns Escherichia coli. Description: Inhibition of metallo beta-lactamase NDM-1 in Escherichia coli S117 assessed as potentiation of meropenem-induced antibacterial activity by measuring meropenem MIC at 10 ug/ml by agar dilution method (Rvb > 64 ug/ml). A digest of the protocol: as §4
Assay [18] relates to Escherichia coli. Kind of assay: Inhibition of metallo beta-lactamase NDM-1 in Escherichia coli IR57 assessed as potentiation of cefepime-induced antibacterial activity by measuring cefepime MIC at 10 ug/ml by agar dilution method (Rvb > 64 ug/ml). The method, boiled down:
as §4

The subject of assay [19] is Escherichia coli. Kind of assay: Inhibition of metallo beta-lactamase NDM-1 in Escherichia coli 91N assessed as potentiation of meropenem-induced antibacterial activity by measuring meropenem MIC at 10 ug/ml by agar dilution method (Rvb > 64 ug/ml). A digest of the protocol:
as §4

Assay [20] deals with Metallo-beta-lactamase type 2 (Klebsiella pneumoniae) (UniProt C7C422). Description: Inhibition of metallo beta-lactamase NDM-1 in Klebsiella pneumoniae B68-1 assessed as potentiation of meropenem-induced antibacterial activity by measuring meropenem MIC at 10 ug/ml by agar dilution method (Rvb > 64 ug/ml). The method, boiled down:
as §4

In the next assay the target is Beta-lactamase OXA-10 (Pseudomonas aeruginosa, UniProt P14489). Description: Inhibition of Pseudomonas aeruginosa class D serine beta-lactamase OXA-10 expressed in Escherichia coli BL21(DE3) cells assessed as reduction in breakdown of cephalosporin FC-5 in presence of aqueous sodium bicarbonate after 10 to 300 mins by fluorescence method.
Chain of Beta-lactamase OXA-10 (P14489 whole entry): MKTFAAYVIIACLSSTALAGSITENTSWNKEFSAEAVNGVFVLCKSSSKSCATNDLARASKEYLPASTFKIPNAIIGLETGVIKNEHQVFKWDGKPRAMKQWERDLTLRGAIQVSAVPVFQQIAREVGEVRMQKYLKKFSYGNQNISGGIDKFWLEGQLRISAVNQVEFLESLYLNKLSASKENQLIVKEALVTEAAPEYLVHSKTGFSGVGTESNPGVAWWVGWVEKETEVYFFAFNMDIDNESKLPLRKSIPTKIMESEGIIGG
A short description of assay [21]: Inhibition of Pseudomonas aeruginosa PAO1 class C serine beta-lactamase N-terminal His- tagged AmpC expressed in Escherichia coli BL21(DE3) cells assessed as reduction in breakdown of cephalosporin FC-5 preincubated for 10 to 300 mins followed by cephalosporin FC-5 addition by fluorescence method.
Assay [22] is described as follows: Inhibition of recombinant bacterial class B1 metallo beta-lactamase NDM-1 expressed in Escherichia coli assessed as reduction in breakdown of cephalosporin FC-5 preincubated for 10 mins followed by cephalosporin FC-5 addition by fluorescence method. Also on record: species or system Bacteria. The method, boiled down: as §3
Assay [23] can be described thus: Inhibition of Klebsiella pneumoniae class D serine beta-lactamase N-terminal His-tagged OXA-48 expressed in Escherichia coli BL21(DE3) cells assessed as reduction in breakdown of cephalosporin FC-5 in presence of aqueous sodium bicarbonate after 10 to 300 mins by fluorescence method.
Assay [24] is described as follows: Inhibition of recombinant bacterial class B1 metallo beta-lactamase IMP-1 expressed in Escherichia coli assessed as reduction in breakdown of cephalosporin FC-5 preincubated for 10 mins followed by cephalosporin FC-5 addition by fluorescence method. Also on record: species or system Bacteria. A digest of the protocol:
as §3

Data on 3 molecules can be found in ChEMBL document CHEMBL4321803 (J Med Chem, 2019).

Broadly, the IC50 is the concentration needed to halve the response being measured.

The source made the active and inactive calls. No cut-off for these calls is given here. Bounds are passed on as bounds.

Chain of Metallo-beta-lactamase type 2 (Klebsiella pneumoniae) (C7C422 whole entry): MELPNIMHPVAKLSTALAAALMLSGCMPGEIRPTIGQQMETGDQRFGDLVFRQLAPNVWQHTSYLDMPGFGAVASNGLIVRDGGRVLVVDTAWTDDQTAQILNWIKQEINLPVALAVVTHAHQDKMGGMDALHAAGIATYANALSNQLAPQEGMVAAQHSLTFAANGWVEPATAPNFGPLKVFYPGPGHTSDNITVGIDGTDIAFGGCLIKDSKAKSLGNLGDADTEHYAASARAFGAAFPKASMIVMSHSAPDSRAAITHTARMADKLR

On to `O=C(O)C[C@@H]1CC[C@H](NC(=O)Cc2cccs2)B(O)O1` [VABORBACTAM], for which the IC50 in [1] is 631 µM; in assay [2], 631 µM; in assay [3], over 400 µM; in assay [4] it was 398 µM; in [5], 32 µM; in assay [6], 5 µM. In addition, the 50% inhibitory concentration (IC50) in assay [7] was 316 µM; in assay [8] it was 126 µM; in assay [9] it was 336 µM; in [10], over 400 µM.

With `NCCN[C@H]1CC[C@H](CC(=O)N[C@H]2Cc3cccc(C(=O)O)c3OB2O)CC1`, the IC50 amounted to 2.51 µM in [1]; 0.537 µM in assay [12]; 0.645 µM in assay [3]; 2.39 µM in [5]; 0.301 µM in assay [6]; 0.0005 µM in assay [7]. Further, the IC50 was 2.51 µM in [8], over 10 µM in assay [9] and 0.234 µM in [10]. For the same molecule, the inhibition result in the assay on Bacteria was “Active”. In addition, the MIC with Escherichia coli [11] was found to be 16 µg/mL; in assay [13], 0.5 µg/mL; in assay [14] it was 0.5 µg/mL; in the assay with Escherichia coli [15] it was 4 µg/mL; in the assay with Escherichia coli [16] it was 0.5 µg/mL; with Escherichia coli [17], 1 µg/mL. For the same molecule, the results for the MIC (in the assay on Escherichia coli [18]; with Escherichia coli [19]; in [20]) were 8 µg/mL, 0.125 µg/mL and 0.5 µg/mL, respectively.

As to `NCc1ccc(C(=O)N[C@H]2Cc3cccc(C(=O)O)c3OB2O)cc1`, the half-inhibitory concentration (IC50) is over 100 µM in [1]; 5.1 µM at Beta-lactamase OXA-10; 0.085 µM in [4]; 0.12 µM in assay [21]; 0.029 µM in assay [22]; 2.6 µM in assay [23]. For the same molecule, the concentration for half-maximal inhibition (IC50) in [24] amounted to 1 µM.
